Key:
Kidney [1] = experiment: Biodistribution in FVB mouse kidney assessed per gram of tissue at 1 to 4.8 MBq, iv after 90 mins; assay type: ADME, organism-based; conditions: in vivo, 1.5 h
Outline: (§1)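 Male FVB mice (8–10 weeks, 25–29 g) received tracer iv (1.0–4.8 MBq, 7.1–34 pmol). Killed by cervical dislocation at 5, 15, 30, 60 or 90 min. Blood taken by heart puncture; tissues dissected, weighed and gamma-counted. Activity decay-corrected to injection time and given as %ID/g; mean ± SD, n = 4 per time point.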

Lung [2] = experiment: Biodistribution in FVB mouse lung assessed per gram of tissue at 1 to 4.8 MBq, iv after 60 mins; assay type: ADME, organism-based; conditions: in vivo, 1 h; outline: as §1
Brain [3] = experiment: AUC (0 to 60 mins) in BCRP knockout mouse brain at 2.8 to 5.6 MBq, iv; assay type: ADME, organism-based; conditions: in vivo
Outline: (§2)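 Small-animal PET in male wild-type and knockout mice under isoflurane (1.0–1.5%), prone on the scanner bed. Tracer (2.8–5.6 MBq, 20–40 pmol) given iv, with or without co-injected GF120918 at 5 mg/kg. Dynamic 60-min list-mode scan. Decay-corrected SUV read from ROIs on brain, and on the ventricular cavity for blood. AUC taken over 0–60 min in SUV·min; n = 4 per group.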

Pancreas [4] = experiment: Biodistribution in FVB mouse pancreas assessed per gram of tissue at 1 to 4.8 MBq, iv after 15 mins; assay type: ADME, organism-based; conditions: in vivo, 0.25 h
Outline: (§3)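 Male FVB mice (8–10 weeks, 25–29 g) given tracer 1.0–4.8 MBq/7.1–34 pmol iv; killed by cervical dislocation at set times (n = 4 per group). Blood by heart puncture; tissues dissected, weighed and gamma counted. Radioactivity decay-corrected to injection time, expressed as %ID/g, mean ± SD.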

Spleen [5] = experiment: Biodistribution in FVB mouse spleen assessed per gram of tissue at 1 to 4.8 MBq, iv after 5 mins; assay type: ADME, organism-based; conditions: in vivo; outline: as §3
Liver = experiment: Biodistribution in FVB mouse liver assessed per gram of tissue at 1 to 4.8 MBq, iv after 60 mins; assay type: ADME, organism-based; conditions: in vivo, 1 h; outline: as §1
Brain [6] = experiment: Biodistribution in P-gp knockout mouse brain at 3.3 to 4.9 MBq, iv after up to 60 mins; assay type: ADME, organism-based; conditions: in vivo, 1 h
Kidney [7] = experiment: Biodistribution in FVB mouse kidney assessed per gram of tissue at 1 to 4.8 MBq, iv after 5 mins; assay type: ADME, organism-based; conditions: in vivo; outline: as §1
Heart [8] = experiment: Biodistribution in FVB mouse heart assessed per gram of tissue at 1 to 4.8 MBq, iv after 90 mins; assay type: ADME, organism-based; conditions: in vivo, 1.5 h; outline: as §1
Brain [9] = experiment: Biodistribution in FVB mouse brain assessed per gram of tissue at 1 to 4.8 MBq, iv after 60 mins; assay type: ADME, organism-based; conditions: in vivo, 1 h; outline: as §1
Lung [10] = experiment: Biodistribution in FVB mouse lung assessed per gram of tissue at 1 to 4.8 MBq, iv after 30 mins; assay type: ADME, organism-based; conditions: in vivo, 0.5 h; outline: as §1
Blood [11] = experiment: Biodistribution in FVB mouse blood assessed per gram of tissue at 1 to 4.8 MBq, iv after 15 mins; assay type: ADME, organism-based; conditions: in vivo, 0.25 h; outline: as §1
Blood [12] = experiment: Biodistribution in FVB mouse blood assessed per gram of tissue at 1 to 4.8 MBq, iv after 30 mins; assay type: ADME, organism-based; conditions: in vivo, 0.5 h; outline: as §1
Heart [13] = experiment: Biodistribution in FVB mouse heart assessed per gram of tissue at 1 to 4.8 MBq, iv after 5 mins; assay type: ADME, organism-based; conditions: in vivo; outline: as §1
Spleen [14] = experiment: Biodistribution in FVB mouse spleen assessed per gram of tissue at 1 to 4.8 MBq, iv after 30 mins; assay type: ADME, organism-based; conditions: in vivo, 0.5 h; outline: as §3
Muscle tissue [15] = experiment: Biodistribution in FVB mouse muscle assessed per gram of tissue at 1 to 4.8 MBq, iv after 30 mins; assay type: ADME, organism-based; conditions: in vivo, 0.5 h; outline: as §1
Bone [16] = experiment: Biodistribution in FVB mouse bone assessed per gram of tissue at 1 to 4.8 MBq, iv after 15 mins; assay type: ADME, organism-based, Bone element; conditions: in vivo, 0.25 h; outline: as §1
Brain [17] = experiment: Biodistribution in FVB mouse brain assessed per gram of tissue at 1 to 4.8 MBq, iv after 30 mins; assay type: ADME, organism-based; conditions: in vivo, 0.5 h; outline: as §1
Blood [18] = experiment: AUC (0 to 60 mins) in P-gp knockout mouse blood at 2.8 to 5.6 MBq, iv; assay type: ADME, tissue-based; outline: as §2
Blood [19] = experiment: Biodistribution in FVB mouse blood assessed per gram of tissue at 1 to 4.8 MBq, iv after 5 mins; assay type: ADME, organism-based; conditions: in vivo; outline: as §1
Blood [20] = experiment: AUC (0 to 60 mins) in BCRP knockout mouse blood at 2.8 to 5.6 MBq, iv; assay type: ADME, tissue-based; outline: as §2
Pancreas [21] = experiment: Biodistribution in FVB mouse pancreas assessed per gram of tissue at 1 to 4.8 MBq, iv after 30 mins; assay type: ADME, organism-based; conditions: in vivo, 0.5 h; outline: as §3
Bone [22] = experiment: Biodistribution in FVB mouse bone assessed per gram of tissue at 1 to 4.8 MBq, iv after 60 mins; assay type: ADME, organism-based, Bone element; conditions: in vivo, 1 h; outline: as §1
Spleen [23] = experiment: Biodistribution in FVB mouse spleen assessed per gram of tissue at 1 to 4.8 MBq, iv after 60 mins; assay type: ADME, organism-based; conditions: in vivo, 1 h; outline: as §3
Brain [24] = experiment: Biodistribution in FVB mouse brain assessed per gram of tissue at 1 to 4.8 MBq, iv after 15 mins; assay type: ADME, organism-based; conditions: in vivo, 0.25 h; outline: as §1
Brain [25] = experiment: Biodistribution in FVB mouse brain assessed per gram of tissue at 1 to 4.8 MBq, iv after 5 mins; assay type: ADME, organism-based; conditions: in vivo; outline: as §1
Brain [26] = experiment: Metabolic stability in FVB mouse brain assessed as recovery of radioactivity at 1 to 4.8 MBq, iv by HPLC analysis; assay type: ADME, organism-based; conditions: in vivo
Outline: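 Brain homogenate or plasma from tracer plus GF120918 (5 mg/kg) co-injected FVB mice deproteinized with equal volume ice-cold acetonitrile; radioactivity in supernatant, precipitate and HPLC waste gamma counted to give recovery, mean ± SD (n = 7).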

Brain [27] = experiment: Ratio of AUC (0 to 60 mins) in P-gp knockout mouse brain to AUC (0 to 60 mins) in wild type mouse brain at 2.8 to 5.6 MBq, iv; assay type: ADME, organism-based; conditions: in vivo
[28] = Fold increase in brain-to-blood ratio of drug level in FVB mouse at 1 to 4.8 MBq, iv co-administered with 5 mg/kg, iv of GF120918; conditions: brain and blood, with GF120918, 5 mg/kg iv
Blood [29] = experiment: AUC (0 to 60 mins) in P-gp/BCRP knockout mouse blood at 2.8 to 5.6 MBq, iv; assay type: ADME, tissue-based; outline: as §2
Brain [30] = experiment: AUC (0 to 60 mins) in P-gp knockout mouse brain at 2.8 to 5.6 MBq, iv; assay type: ADME, organism-based; conditions: in vivo; outline: as §2
Muscle tissue [31] = experiment: Biodistribution in FVB mouse muscle assessed per gram of tissue at 1 to 4.8 MBq, iv after 15 mins; assay type: ADME, organism-based; conditions: in vivo, 0.25 h; outline: as §1
Brain [32] = experiment: Ratio of AUC (0 to 60 mins) in P-gp/BCRP knockout mouse brain to AUC (0 to 60 mins) in wild type mouse brain at 2.8 to 5.6 MBq, iv; assay type: ADME, organism-based; conditions: in vivo
Heart [33] = experiment: Biodistribution in FVB mouse heart assessed per gram of tissue at 1 to 4.8 MBq, iv after 30 mins; assay type: ADME, organism-based; conditions: in vivo, 0.5 h; outline: as §1
Muscle tissue [34] = experiment: Biodistribution in FVB mouse muscle assessed per gram of tissue at 1 to 4.8 MBq, iv after 60 mins; assay type: ADME, organism-based; conditions: in vivo, 1 h; outline: as §1
Bone [35] = experiment: Biodistribution in FVB mouse bone assessed per gram of tissue at 1 to 4.8 MBq, iv after 30 mins; assay type: ADME, organism-based, Bone element; conditions: in vivo, 0.5 h; outline: as §1

Row | SMILES | Drug uptake (Kidney [1]) [% ID/g] | Drug uptake (Lung [2]) [% ID/g] | SUV (Brain [3]) | Drug uptake (Pancreas [4]) [% ID/g] | Drug uptake (Spleen [5]) [% ID/g] | Drug uptake (Liver) [% ID/g] | Activity (Brain [6]) | Drug uptake (Kidney [7]) [% ID/g] | Drug uptake (Heart [8]) [% ID/g] | Drug uptake (Brain [9]) [% ID/g] | Drug uptake (Lung [10]) [% ID/g] | Drug uptake (Blood [11]) [% ID/g] | Drug uptake (Blood [12]) [% ID/g] | Drug uptake (Heart [13]) [% ID/g] | Drug uptake (Spleen [14]) [% ID/g] | Drug uptake (Muscle tissue [15]) [% ID/g] | Drug uptake (Bone [16]) [% ID/g] | Drug uptake (Brain [17]) [% ID/g] | AUC (Blood [18]) [SUV·min] | Drug uptake (Blood [19]) [% ID/g] | also measured
1 | COc1cc(NC(=O)c2cnc3ccccc3c2)c(C(=O)Nc2ccc(CCN3CCc4cc(OC)c(OCC[18F])cc4C3)cc2)cc1OC | 10.17 | 16.06 | 6.5 | 8.27 | 5.12 | 25.4 | Active | 18 | 1.74 | 0.1 | 17.89 | 0.88 | 0.63 | 7.44 | 6.34 | 1.04 | 1.85 | 0.11 | 45 | 1.39 | AUC (Blood [20]): 42.2 SUV·min; Drug uptake (Pancreas [21]): 8.56 % ID/g; Drug uptake (Bone [22]): 1.62 % ID/g; Drug uptake (Spleen [23]): 7.18 % ID/g; Drug uptake (Brain [24]): 0.11 % ID/g; Drug uptake (Brain [25]): 0.13 % ID/g; Stability (Brain [26]): 92.5%; Ratio AUC (Brain [27]): 2.3; Fold increase [28]: 10; AUC (Blood [29]): 33.9 SUV·min; SUV (Brain [30]): 9.1; Drug uptake (Muscle tissue [31]): 1.61 % ID/g; Ratio AUC (Brain [32]): 8.3; Drug uptake (Heart [33]): 2.86 % ID/g; Drug uptake (Muscle tissue [34]): 0.92 % ID/g; Drug uptake (Bone [35]): 1.45 % ID/g
2 | COc1cc2c(cc1OC)CN(CCc1ccc(NC(=O)c3cccc4c(=O)c5cccc(OCC[18F])c5[nH]c34)cc1)CC2 | 19.98 | 6.16 | 5 | 9.68 | 4.76 | 11.6 | Active | 20.65 | 0.85 | 0.17 | 7.21 | 0.72 | 0.65 | 6.65 | 5.82 | 0.62 | 1.66 | 0.14 | 23.5 | 1.39 | AUC (Blood [20]): 25.3 SUV·min; Drug uptake (Pancreas [21]): 11.15 % ID/g; Drug uptake (Bone [22]): 1.43 % ID/g; Drug uptake (Spleen [23]): 5.74 % ID/g; Drug uptake (Brain [24]): 0.16 % ID/g; Drug uptake (Brain [25]): 0.18 % ID/g; Stability (Brain [26]): 91.4%; Ratio AUC (Brain [27]): 2.4; Fold increase [28]: 10; AUC (Blood [29]): 25 SUV·min; SUV (Brain [30]): 10.6; Drug uptake (Muscle tissue [31]): 1.18 % ID/g; Ratio AUC (Brain [32]): 9; Drug uptake (Heart [33]): 1.38 % ID/g; Drug uptake (Muscle tissue [34]): 0.53 % ID/g; Drug uptake (Bone [35]): 1.63 % ID/g
